Test results taken from ChEMBL document CHEMBL5346932, “Structure-activity relationships of actively FhuE transported rifabutin derivatives with potent activity against Acinetobacter baumannii” (Eur J Med Chem, 2023).
≈ marks a conversion by molar mass, not a printed value. Calls of active or inactive are those of the source. The calls are words filed in the database; no cut-off is given here.

Columns and labels:
Staphylococcus aureus [1] = test: Antibacterial activity against Staphylococcus aureus USA300 UAMS-1625 assessed as bacterial growth inhibition incubated for 20 hrs by CLSI based microbroth dilution method; format: functional
Method in brief: (§1)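 CLSI broth microdilution in CAMHB against S. aureus USA300 UAMS-1625. Compounds in 2-fold dilution series; inoculum 5×10^5 CFU/mL. Incubated without shaking at 35 °C for 20 h. MIC read visually as the lowest concentration preventing visible growth. Fold changes are relative to the rifabutin MIC.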

[2] = Inhibition of transcription in Acinetobacter baumannii HUMC1 using pVT784 as reporter plasmid preincubated for 30 mins followed by reporter plasmid addition and measured after 60 mins by Nano-Glo luciferase assay; format: functional
Method in brief: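 Cell-free transcription/translation used A. baumannii HUMC1 extract at 1.2 mg/mL, with extract from 2xYT+P culture after a run-off step and dialysis at pH 8.2. Compound was preincubated with extract for 30 min on ice. Reporter plasmid (0.5 nM) was then added and luminescence read after 60 min at 25 °C. Compounds were tested at 8 to 0.002 mg/L in triplicate. IC50 was fit from no-compound-normalized signal.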

Acinetobacter baumannii [3] = test: Antibacterial activity against Acinetobacter baumannii HUMC1 cultured in RPMI 1640 medium supplemented with 10% FCS assessed as bacterial growth inhibition incubated for 20 hrs by CLSI based microbroth dilution method; format: functional; settings: Acinetobacter baumannii
Method in brief: (§2)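 CLSI broth microdilution in RPMI 1640 + 10% FCS in place of CAMHB. Compounds in 2-fold dilution series; inoculum 5×10^5 CFU/mL. Plates held static at 35 °C for 20 h. MIC read visually as the lowest concentration with no visible growth. […] is the reciprocal of this MIC.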

Acinetobacter baumannii [4] = test: Antibacterial activity against Acinetobacter baumannii HUMC1 cultured in iron-limited RPMI medium supplemented with 10% FCS assessed as inverse MIC incubated for 20 hrs by CLSI based microbroth dilution method; format: functional; method in brief: as §2
Acinetobacter baumannii [5] = test: Antibacterial activity against Acinetobacter baumannii HUMC1 harboring FhuE deletion mutant assessed as bacterial growth inhibition incubated for 20 hrs by CLSI based microbroth dilution method; format: functional
Method in brief: (§3)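 Microbroth dilution per CLSI in RPMI 1640 + 10% FCS (in place of CAMHB). Compounds as 2-fold serial dilutions; inoculum 5×10^5 CFU/mL of previously described HUMC1-derived mutant strains. Incubated static at 35 °C for 20 h. MIC read visually as lowest concentration preventing visible growth.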

[6] = Drug accumulation in Acinetobacter baumannii HUMC1 cultured in iron-limited RPMI medium supplemented with 10% FCS measured per 5 ml of culture medium at 0.05 uM incubated for 10 mins by LC-MS/MS analysis; format: ADME
Method in brief: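 5 mL of suspension was dosed from DMSO stocks (0.002–5 mM) and shaken at 150 rpm for 10 min at 37 °C. Cells were pelleted, washed, and lysed (sucrose/EDTA). LC-MS/MS MRM quantitation used caffeine-normalized standard curves in spiked lysate. Reported as amount per 5 mL; n≥2 independent replicates.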

Staphylococcus aureus [7] = test: Antibacterial activity against Staphylococcus aureus USA300 UAMS-1625 assessed as fold reduction in MIC incubated for 20 hrs by CLSI based microbroth dilution method relative to rifabutin; format: functional; method in brief: as §1
Acinetobacter baumannii [8] = test: Antibacterial activity against Acinetobacter baumannii HUMC1 harboring RpoB H535C mutant assessed as bacterial growth inhibition incubated for 20 hrs by CLSI based microbroth dilution method; format: functional; method in brief: as §3
Acinetobacter baumannii [9] = test: Antibacterial activity against Acinetobacter baumannii HUMC1 harboring RpoB H535Q mutant assessed as bacterial growth inhibition incubated for 20 hrs by CLSI based microbroth dilution method; format: functional; method in brief: as §3
Acinetobacter baumannii [10] = test: Antibacterial activity against Acinetobacter baumannii HUMC1 harboring RpoB H535C mutant assessed as fold reduction in MIC incubated for 20 hrs by CLSI based microbroth dilution method relative to rifabutin; format: functional
Acinetobacter baumannii [11] = test: Antibacterial activity against Acinetobacter baumannii HUMC1 harboring RpoB H535Q mutant assessed as fold reduction in MIC incubated for 20 hrs by CLSI based microbroth dilution method relative to rifabutin; format: functional
Staphylococcus aureus [12] = test: Antibacterial activity against Staphylococcus aureus USA300 UAMS-1625 assessed as fold increase in MIC incubated for 20 hrs by CLSI based microbroth dilution method relative to rifabutin; format: functional; method in brief: as §1

Row | Compound | IC50 [2] [µg/mL] | MIC (Acinetobacter baumannii [3]; HUMC1, 20 h, read-out: MIC) [µg/mL] | 1/MIC (Acinetobacter baumannii [4]) [L/mg] | MIC (Acinetobacter baumannii [5]) [µg/mL] | fold change (FC) (Staphylococcus aureus [7]) | further results
1 | CO[C@H]1/C=C/O[C@@]2(C)Oc3c(C)c(O)c4c(c3C2=O)C2=NC3(CCN(C(C)(C)C)CC3)NC2=C(NC(=O)/C(C)=C\C=C\[C@H](C)[C@H](O)[C@@H](C)[C@@H](O)[C@@H](C)[C@H](OC(C)=O)[C@@H]1C)C4=O | 0.06 (≈ 0.0708 µM) | 0.002 (≈ 0.00236 µM) | 500 | 0.5 (≈ 0.59 µM) | – | Activity (Staphylococcus aureus [1]): Active; Drug uptake [6]: 32.73 pmol
2 | CO[C@H]1/C=C/O[C@@]2(C)Oc3c(C)c(O)c4c(c3C2=O)C2=NC3(CCN(C5CCCC5)CC3)NC2=C(NC(=O)/C(C)=C\C=C\[C@H](C)[C@H](O)[C@@H](C)[C@@H](O)[C@@H](C)[C@H](OC(C)=O)[C@@H]1C)C4=O (stereo in doubt; form 1) | – | ≤ 0.002 | – | – | 2 | –
3 | CCN1CCC2(CC1)N=C1C(=C3NC(=O)/C(C)=C\C=C\[C@H](C)[C@H](O)[C@@H](C)[C@@H](O)[C@@H](C)[C@H](OC(C)=O)[C@H](C)[C@@H](OC)/C=C/O[C@@]4(C)Oc5c(C)c(O)c(c1c5C4=O)C3=O)N2 | – | 0.004 (≈ 0.00488 µM) | – | – | 2 | –
4 | CO[C@H]1/C=C/O[C@@]2(C)Oc3c(C)c(O)c4c(c3C2=O)C2=NC3(CCN(C5CC5)CC3)NC2=C(NC(=O)/C(C)=C\C=C\[C@H](C)[C@H](O)[C@@H](C)[C@@H](O)[C@@H](C)[C@H](OC(C)=O)[C@@H]1C)C4=O (stereo in doubt; form 1) | 0.12 (≈ 0.144 µM) | ≤ 0.002 | 1000 | 0.5 (≈ 0.602 µM) | 2 | MIC (Acinetobacter baumannii [8]): 0.004 µg/mL (≈ 0.00481 µM); MIC (Acinetobacter baumannii [9]): 0.004 µg/mL (≈ 0.00481 µM); fold change (FC) (Acinetobacter baumannii [10]): 2; fold change (FC) (Acinetobacter baumannii [11]): 2; Drug uptake [6]: 24.66 pmol
5 | CO[C@H]1/C=C/O[C@@]2(C)Oc3c(C)c(O)c4c(c3C2=O)C2=NC3(CCN(C(C)C)CC3)NC2=C(NC(=O)/C(C)=C\C=C\[C@H](C)[C@H](O)[C@@H](C)[C@@H](O)[C@@H](C)[C@H](OC(C)=O)[C@@H]1C)C4=O | – | 0.002 (≈ 0.0024 µM) | – | 0.5 (≈ 0.6 µM) | 2 | –
6 | CO[C@H]1/C=C/O[C@@]2(C)Oc3c(C)c(O)c4c(c3C2=O)C2=NC3(CCNCC3)NC2=C(NC(=O)/C(C)=C\C=C\[C@H](C)[C@H](O)[C@@H](C)[C@@H](O)[C@@H](C)[C@H](OC(C)=O)[C@@H]1C)C4=O | 0.05 (≈ 0.0632 µM) | 0.25 (≈ 0.316 µM) | 4 | 0.5 (≈ 0.632 µM) | – | MIC (Acinetobacter baumannii [8]): 1 µg/mL (≈ 1.26 µM); fold change (FC) (Staphylococcus aureus [12]): 2; MIC (Acinetobacter baumannii [9]): 1 µg/mL (≈ 1.26 µM); Drug uptake [6]: 0.47 pmol
7 | CO[C@H]1/C=C/O[C@@]2(C)Oc3c(C)c(O)c4c(c3C2=O)C2=NC3(CCN(C5CCCCC5)CC3)NC2=C(NC(=O)/C(C)=C\C=C\[C@H](C)[C@H](O)[C@@H](C)[C@@H](O)[C@@H](C)[C@H](OC(C)=O)[C@@H]1C)C4=O | – | 0.016 (≈ 0.0183 µM) | – | – | – | fold change (FC) (Staphylococcus aureus [12]): 2
8 | CCC(C)(C)N1CCC2(CC1)N=C1C(=C3NC(=O)/C(C)=C\C=C\[C@H](C)[C@H](O)[C@@H](C)[C@@H](O)[C@@H](C)[C@H](OC(C)=O)[C@H](C)[C@@H](OC)/C=C/O[C@@]4(C)Oc5c(C)c(O)c(c1c5C4=O)C3=O)N2 | – | 0.008 (≈ 0.00929 µM) | – | – | 2 | –
9 | CO[C@H]1/C=C/O[C@@]2(C)Oc3c(C)c(O)c4c(O)c(c(/C=N/N5CCN(C)CC5)c(O)c4c3C2=O)NC(=O)/C(C)=C\C=C\[C@H](C)[C@H](O)[C@@H](C)[C@@H](O)[C@@H](C)[C@H](OC(C)=O)[C@@H]1C [RIFAMPIN] | 0.07 (≈ 0.0851 µM) | – | 0.25 | – | – | MIC (Acinetobacter baumannii [3]; HUMC1, read-out: MIC): 4 µg/mL (≈ 4.86 µM); Drug uptake ([6]; BLD = below limit of detection): Bld
10 | CO[C@H]1/C=C/O[C@@]2(C)Oc3c(C)c(O)c4c(c3C2=O)C2=NC3(CCN(CC5CCCC5)CC3)NC2=C(NC(=O)/C(C)=C\C=C\[C@H](C)[C@H](O)[C@@H](C)[C@@H](O)[C@@H](C)[C@H](OC(C)=O)[C@@H]1C)C4=O | – | 0.016 (≈ 0.0183 µM) | – | – | – | fold change (FC) (Staphylococcus aureus [12]): 2
11 | CO[C@H]1/C=C/O[C@@]2(C)Oc3c(C)c(O)c4c(c3C2=O)C2=NC3(CCN(CCC(C)(C)C)CC3)NC2=C(NC(=O)/C(C)=C\C=C\[C@H](C)[C@H](O)[C@@H](C)[C@@H](O)[C@@H](C)[C@H](OC(C)=O)[C@@H]1C)C4=O | 0.17 (≈ 0.194 µM) | 0.06 (≈ 0.0686 µM) | 16.67 | 0.5 (≈ 0.571 µM) | 2 | MIC (Acinetobacter baumannii [8]): 1 µg/mL (≈ 1.14 µM); MIC (Acinetobacter baumannii [9]): 1 µg/mL (≈ 1.14 µM); Drug uptake [6]: 9.55 pmol
12 | CO[C@H]1/C=C/O[C@@]2(C)Oc3c(C)c(O)c4c(c3C2=O)C2=NC3(CCN(CC5CC5)CC3)NC2=C(NC(=O)/C(C)=C\C=C\[C@H](C)[C@H](O)[C@@H](C)[C@@H](O)[C@@H](C)[C@H](OC(C)=O)[C@@H]1C)C4=O | – | 0.001 (≈ 0.00118 µM) | – | 0.5 (≈ 0.592 µM) | – | Activity (Staphylococcus aureus [1]): Active
13 | CCCN1CCC2(CC1)N=C1C(=C3NC(=O)/C(C)=C\C=C\[C@H](C)[C@H](O)[C@@H](C)[C@@H](O)[C@@H](C)[C@H](OC(C)=O)[C@H](C)[C@@H](OC)/C=C/O[C@@]4(C)Oc5c(C)c(O)c(c1c5C4=O)C3=O)N2 | – | 0.004 (≈ 0.0048 µM) | – | 0.5 (≈ 0.6 µM) | – | Activity (Staphylococcus aureus [1]): Active
14 | CO[C@H]1/C=C/O[C@@]2(C)Oc3c(C)c(O)c4c(c3C2=O)C2=NC3(CCN(c5ccccc5)CC3)NC2=C(NC(=O)/C(C)=C\C=C\[C@H](C)[C@H](O)[C@@H](C)[C@@H](O)[C@@H](C)[C@H](OC(C)=O)[C@@H]1C)C4=O | – | 0.125 (≈ 0.144 µM) | – | – | – | fold change (FC) (Staphylococcus aureus [12]): 2
15 | CO[C@H]1/C=C/O[C@@]2(C)Oc3c(C)c(O)c4c(c3C2=O)C2=NC3(CCN(C)CC3)NC2=C(NC(=O)/C(C)=C\C=C\[C@H](C)[C@H](O)[C@@H](C)[C@@H](O)[C@@H](C)[C@H](OC(C)=O)[C@@H]1C)C4=O | – | 0.016 (≈ 0.0199 µM) | – | – | 2 | –
